Measured values as given in ChEMBL document CHEMBL3259663, “3-Amido-3-aryl-piperidines: A Novel Class of Potent, Selective, and Orally Active GlyT1 Inhibitors” (ACS Med Chem Lett, 2014).

What was measured:
[1] = Ratio of drug level from brain to plasma in mouse at 7.7 mg/kg, po after 1.5 hrs; format: ADME, organism-based; parameters: dose 7.7 mg/kg, route oral; conditions: brain and plasma, read-out: BPR
How it was run: (§1)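 Mouse PK after a 7.7 mg/kg oral dose. Brain/plasma ratio taken at 1.5 h. Values are the average of two independent experiments.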

[2] = Dissociation constant, pKa of the compound by capillary electrophoresis; format: physicochemical
How it was run: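 pKa determined by capillary electrophoresis.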

[3] = molecular target: Cytochrome P450 2D6 (Homo sapiens, UniProt P10635); assay: Inhibition of CYP2D6 (unknown origin); format: ADME
Cytochrome P450 2D6, sequence (P10635 whole entry): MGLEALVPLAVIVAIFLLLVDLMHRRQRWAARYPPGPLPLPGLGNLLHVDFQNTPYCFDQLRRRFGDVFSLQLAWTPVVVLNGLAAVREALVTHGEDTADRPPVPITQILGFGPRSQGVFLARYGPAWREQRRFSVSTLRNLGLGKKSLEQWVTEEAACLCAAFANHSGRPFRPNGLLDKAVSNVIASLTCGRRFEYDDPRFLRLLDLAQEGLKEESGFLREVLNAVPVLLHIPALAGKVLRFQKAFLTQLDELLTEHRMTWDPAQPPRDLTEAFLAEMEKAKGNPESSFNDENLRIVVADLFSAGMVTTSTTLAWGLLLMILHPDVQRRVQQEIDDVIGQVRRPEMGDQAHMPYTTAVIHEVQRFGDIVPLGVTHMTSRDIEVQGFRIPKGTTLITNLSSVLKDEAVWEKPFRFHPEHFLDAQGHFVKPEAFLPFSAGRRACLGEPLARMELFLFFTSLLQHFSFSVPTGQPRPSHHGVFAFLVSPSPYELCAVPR

[4] = test system: Mus musculus; assay: Inhibition of L687414-induced hyperlocomotion in po dosed mouse assessed horizontal activity; format: functional
How it was run: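 Oral dosing in mice against L-687,414-induced hyperlocomotion. Horizontal activity counts recorded over 60 min, mean per group, n = 8 per group. ID₅₀ is the dose producing 50% inhibition of the hyperlocomotion.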

[5] = molecular target: T1, Sodium- and chloride-dependent glycine transporter 2 (Homo sapiens, UniProt Q9Y345); assay: Inhibition of human GlyT2 expressed in cells assessed as [3H]glycine uptake; format: cell-based
T1 sequence (Q9Y345 whole entry): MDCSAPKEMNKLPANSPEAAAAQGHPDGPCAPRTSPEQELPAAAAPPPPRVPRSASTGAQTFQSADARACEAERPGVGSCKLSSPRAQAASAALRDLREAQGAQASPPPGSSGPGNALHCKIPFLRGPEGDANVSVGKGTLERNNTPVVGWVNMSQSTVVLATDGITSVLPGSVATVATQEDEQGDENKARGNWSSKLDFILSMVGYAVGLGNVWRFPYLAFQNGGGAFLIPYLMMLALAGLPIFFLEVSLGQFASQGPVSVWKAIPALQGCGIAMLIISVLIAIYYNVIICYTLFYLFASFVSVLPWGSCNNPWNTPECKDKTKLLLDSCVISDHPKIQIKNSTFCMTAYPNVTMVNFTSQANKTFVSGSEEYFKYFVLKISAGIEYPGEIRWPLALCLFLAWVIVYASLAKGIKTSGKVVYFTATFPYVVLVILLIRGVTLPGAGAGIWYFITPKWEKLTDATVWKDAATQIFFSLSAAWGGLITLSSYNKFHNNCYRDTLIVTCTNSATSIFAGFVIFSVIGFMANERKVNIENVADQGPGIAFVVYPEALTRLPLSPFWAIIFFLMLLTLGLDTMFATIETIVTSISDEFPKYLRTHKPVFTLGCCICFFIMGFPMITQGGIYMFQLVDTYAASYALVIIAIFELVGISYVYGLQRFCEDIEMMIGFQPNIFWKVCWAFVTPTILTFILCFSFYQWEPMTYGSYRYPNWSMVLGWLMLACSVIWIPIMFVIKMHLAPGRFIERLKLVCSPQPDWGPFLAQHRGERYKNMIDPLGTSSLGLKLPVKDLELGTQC

[6] = molecular target: hERG (KCNH2) (Homo sapiens, UniProt Q12809); assay: Inhibition of human ERG channel by Patch clamp assay
hERG (KCNH2), sequence (Q12809 whole entry): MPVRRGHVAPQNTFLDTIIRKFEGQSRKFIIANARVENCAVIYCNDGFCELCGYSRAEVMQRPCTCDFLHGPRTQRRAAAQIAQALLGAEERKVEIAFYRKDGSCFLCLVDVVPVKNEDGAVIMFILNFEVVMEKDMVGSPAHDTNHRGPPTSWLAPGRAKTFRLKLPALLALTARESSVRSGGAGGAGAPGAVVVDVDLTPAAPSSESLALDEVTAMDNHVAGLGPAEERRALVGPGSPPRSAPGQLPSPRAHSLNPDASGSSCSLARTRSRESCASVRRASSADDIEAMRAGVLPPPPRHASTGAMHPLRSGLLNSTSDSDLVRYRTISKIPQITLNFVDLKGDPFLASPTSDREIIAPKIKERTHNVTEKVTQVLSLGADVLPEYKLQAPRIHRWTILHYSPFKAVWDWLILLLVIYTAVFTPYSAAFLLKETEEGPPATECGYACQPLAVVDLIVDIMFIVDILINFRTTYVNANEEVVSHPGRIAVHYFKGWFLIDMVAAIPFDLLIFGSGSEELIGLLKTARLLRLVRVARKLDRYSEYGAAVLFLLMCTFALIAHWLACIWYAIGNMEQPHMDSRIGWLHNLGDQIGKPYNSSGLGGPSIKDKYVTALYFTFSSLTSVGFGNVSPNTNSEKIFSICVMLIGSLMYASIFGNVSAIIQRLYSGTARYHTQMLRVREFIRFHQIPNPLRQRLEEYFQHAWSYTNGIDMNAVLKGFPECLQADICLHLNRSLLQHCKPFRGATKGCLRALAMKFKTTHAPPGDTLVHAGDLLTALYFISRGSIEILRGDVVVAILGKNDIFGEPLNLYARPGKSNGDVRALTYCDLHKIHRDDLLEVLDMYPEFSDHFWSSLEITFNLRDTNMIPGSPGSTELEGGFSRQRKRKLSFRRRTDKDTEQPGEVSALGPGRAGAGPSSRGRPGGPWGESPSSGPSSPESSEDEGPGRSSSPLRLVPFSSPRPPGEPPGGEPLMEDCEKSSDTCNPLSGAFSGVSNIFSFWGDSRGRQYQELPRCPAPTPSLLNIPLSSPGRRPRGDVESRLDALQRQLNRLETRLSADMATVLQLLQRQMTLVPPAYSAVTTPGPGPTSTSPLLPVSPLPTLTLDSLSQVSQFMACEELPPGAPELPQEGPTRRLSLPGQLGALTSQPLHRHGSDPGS

[7] = test system: MDR1 (P-gp); assay: Efflux ratio of permeability in pig LLC-PK1 cells expressing human MDR1; format: ADME, cell-based, Sus scrofa
How it was run: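 Efflux ratio measured in LLC-PK1 cells stably expressing human MDR1 or mouse MDR1A.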

[8] = Genotoxicity in micronucleus (unknown origin) by MNT test
[9] = Intrinsic clearance in human liver microsomes; format: ADME; conditions: read-out: CLH
[10] = molecular target: Cytochrome P450 2C19 (Homo sapiens, UniProt P33261); assay: Inhibition of CYP2C19 (unknown origin); format: ADME
Cytochrome P450 2C19, sequence (P33261 whole entry): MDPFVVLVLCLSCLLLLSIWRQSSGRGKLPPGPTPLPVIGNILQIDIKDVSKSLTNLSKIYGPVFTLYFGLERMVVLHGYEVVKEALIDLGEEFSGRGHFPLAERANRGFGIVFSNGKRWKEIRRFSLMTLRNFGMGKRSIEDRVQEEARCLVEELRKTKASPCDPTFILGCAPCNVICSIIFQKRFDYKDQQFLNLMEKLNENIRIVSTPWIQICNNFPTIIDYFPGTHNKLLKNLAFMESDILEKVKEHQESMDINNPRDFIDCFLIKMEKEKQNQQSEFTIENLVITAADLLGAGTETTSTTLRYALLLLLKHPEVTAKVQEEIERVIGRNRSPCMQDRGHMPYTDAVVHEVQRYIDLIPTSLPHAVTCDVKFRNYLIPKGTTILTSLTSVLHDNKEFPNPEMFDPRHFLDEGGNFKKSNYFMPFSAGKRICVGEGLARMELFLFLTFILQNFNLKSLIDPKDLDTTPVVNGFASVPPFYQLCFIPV

[11] = molecular target: T2, Sodium- and chloride-dependent glycine transporter 1 (Homo sapiens, UniProt P48067); assay: Inhibition of human GlyT1 expressed in cells assessed as [3H]glycine uptake; format: cell-based
T2 sequence (P48067 whole entry): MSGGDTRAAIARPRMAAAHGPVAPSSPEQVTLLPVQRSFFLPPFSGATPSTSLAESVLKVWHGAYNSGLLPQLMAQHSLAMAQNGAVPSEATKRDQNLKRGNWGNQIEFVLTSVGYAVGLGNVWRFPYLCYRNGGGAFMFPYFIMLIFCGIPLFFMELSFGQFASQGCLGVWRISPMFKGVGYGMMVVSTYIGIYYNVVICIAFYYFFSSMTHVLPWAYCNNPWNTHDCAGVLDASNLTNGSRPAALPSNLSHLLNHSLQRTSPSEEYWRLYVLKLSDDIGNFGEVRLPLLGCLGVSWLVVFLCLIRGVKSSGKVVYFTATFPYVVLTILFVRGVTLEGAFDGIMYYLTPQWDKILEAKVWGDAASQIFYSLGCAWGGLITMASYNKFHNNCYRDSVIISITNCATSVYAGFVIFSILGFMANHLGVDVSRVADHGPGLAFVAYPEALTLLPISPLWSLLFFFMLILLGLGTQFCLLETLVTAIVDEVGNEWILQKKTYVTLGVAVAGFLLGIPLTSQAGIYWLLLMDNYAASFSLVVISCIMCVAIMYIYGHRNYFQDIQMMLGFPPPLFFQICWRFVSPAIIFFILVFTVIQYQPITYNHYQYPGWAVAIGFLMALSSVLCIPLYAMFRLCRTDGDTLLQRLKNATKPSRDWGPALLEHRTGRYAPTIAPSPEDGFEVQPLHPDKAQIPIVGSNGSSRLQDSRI
How it was run: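 [³H]-glycine uptake inhibition in cells transfected with human GlyT1. EC₅₀ values are the average of at least two independent experiments.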

[12] = Intrinsic clearance in mouse liver microsomes; format: ADME; conditions: read-out: CLH
[13] = molecular target: Cytochrome P450 3A4 (Homo sapiens, UniProt P08684); assay: Inhibition of CYP3A4 (unknown origin); format: ADME
Cytochrome P450 3A4, sequence (P08684 whole entry): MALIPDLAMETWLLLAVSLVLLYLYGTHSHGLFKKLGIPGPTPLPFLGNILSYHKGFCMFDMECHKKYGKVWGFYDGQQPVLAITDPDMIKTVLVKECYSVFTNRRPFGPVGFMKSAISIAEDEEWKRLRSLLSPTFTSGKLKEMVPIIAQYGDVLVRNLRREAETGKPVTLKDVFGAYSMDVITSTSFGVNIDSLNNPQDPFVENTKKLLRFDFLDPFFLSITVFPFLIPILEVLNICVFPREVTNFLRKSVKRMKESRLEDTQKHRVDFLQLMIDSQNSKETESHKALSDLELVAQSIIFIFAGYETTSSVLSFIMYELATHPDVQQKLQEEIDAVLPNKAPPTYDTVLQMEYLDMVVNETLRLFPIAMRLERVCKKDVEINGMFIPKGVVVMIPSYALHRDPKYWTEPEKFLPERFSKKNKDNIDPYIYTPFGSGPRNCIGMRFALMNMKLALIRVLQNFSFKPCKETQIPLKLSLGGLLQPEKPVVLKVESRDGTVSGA

[14] = test system: Striatum; assay: Effect on plasma glycine level in rat striatum at 10 mg/kg, po; format: functional
How it was run: (§2)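 Rat striatal microdialysis after a 10 mg/kg oral dose. Extracellular glycine measured as fold over basal levels, with sampling stopped at 3 h. Plasma and brain exposures determined at 3 h post-dose. n = 6.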

[15] = test system: Brain; assay: Effect on brain glycine level in rat striatum at 10 mg/kg, po; format: functional; how it was run: as §2
[16] = Oral bioavailability in mouse at 7.7 mg/kg; format: ADME, organism-based; conditions: in vivo; how it was run: as §1
[17] = molecular target: Cytochrome P450 2C9 (Homo sapiens, UniProt P11712); assay: Inhibition of CYP2C9 (unknown origin); format: ADME
Cytochrome P450 2C9, sequence (P11712 whole entry): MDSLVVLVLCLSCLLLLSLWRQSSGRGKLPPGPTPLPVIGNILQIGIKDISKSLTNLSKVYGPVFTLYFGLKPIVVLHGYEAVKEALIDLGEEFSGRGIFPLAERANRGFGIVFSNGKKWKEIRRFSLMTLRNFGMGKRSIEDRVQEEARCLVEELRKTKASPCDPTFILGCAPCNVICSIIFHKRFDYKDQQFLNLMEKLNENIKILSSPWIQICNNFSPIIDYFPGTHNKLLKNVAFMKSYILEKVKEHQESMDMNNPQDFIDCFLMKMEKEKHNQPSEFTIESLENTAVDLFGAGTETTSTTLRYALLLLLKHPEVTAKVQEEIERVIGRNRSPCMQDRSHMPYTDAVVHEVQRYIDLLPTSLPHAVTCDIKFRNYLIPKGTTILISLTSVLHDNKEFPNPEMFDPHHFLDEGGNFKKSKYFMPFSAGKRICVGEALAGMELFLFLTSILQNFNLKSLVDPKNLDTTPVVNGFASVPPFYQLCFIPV

[18] = Ratio of drug level in rat brain after 3 hrs to EC50 for human GlyT1 by [3H]glycine uptake assay
[19] = Half life in mouse at 7.7 mg/kg, po; format: ADME, organism-based; parameters: dose 7.7 mg/kg, route oral; conditions: in vivo; how it was run: as §1

COc1cc(C(F)(F)F)cc(SC)c1C(=O)N[C@@]1(c2ccccc2)CCCN(C)C1
Kp at 1.5 h [1]: 4.3
pKa [2]: 7.72
IC50 [3]: 16 µM
inhibition [4]: Dose-dependent effect
ED50 ([4]; read-out: ID50 (the source's name)): 1.5 mg/kg
EC50 [5]: 15 µM
IC20 [6]: 5.4 µM
efflux ratio [7]: 0.9
Activity [8]: Non-toxic
microsomal CLint [9]: 19 µL/min/mg
IC50 [10]: 46 µM
EC50 [11]: 0.01 µM
microsomal CLint [12]: 54 µL/min/mg
IC50 [13]: > 50 µM
Activity [14]: 713 ng/mL
Activity [15]: 60 ng/mL
bioavailability [16]: 100%
IC50 [17]: > 50 µM
Ratio [18]: 13
half-life [19]: 4.2 h
